According to publication PMC9289880 (Journal of Medicinal Chemistry, 2022):
Read-outs that look alike come from different tables or passages of the source. *1 amine or outer side, *2 acyl side, *3 side chain or, on linkers, in order; H or OH if unused. Where a SMILES comes first, the peptide text is derived from it. Bridges are numbered along the chain shown (N, C = ends). [ ]: non-standard residue; d: D form. Pro(trans-3-OAllyl) = C=CCO[C@H]1CCN[C@@H]1C(=O)O; Pro(3R-Ph) = O=C(O)[C@H]1NCC[C@@H]1c1ccccc1; Bip = N[C@@H](Cc1ccc(-c2ccccc2)cc1)C(=O)O; Ala(cPent) = N[C@@H](CC1CCCC1)C(=O)O; d(αMeS) = C[C@@](N)(CO)C(=O)O; Ahp(2) = CCCCC[C@H](N)C(=O)O; CH2 = C([*:1])[*:2]

How the values were obtained:
KRAS^G12D = KRAS^G12D (Homo sapiens, UniProt P01116, G12D); experiment: SOS-catalyzed guanine nucleotide exchange; type: biochemical
KRAS^G12D, sequence (P01116 1-188 isoform P01116-2 G12D): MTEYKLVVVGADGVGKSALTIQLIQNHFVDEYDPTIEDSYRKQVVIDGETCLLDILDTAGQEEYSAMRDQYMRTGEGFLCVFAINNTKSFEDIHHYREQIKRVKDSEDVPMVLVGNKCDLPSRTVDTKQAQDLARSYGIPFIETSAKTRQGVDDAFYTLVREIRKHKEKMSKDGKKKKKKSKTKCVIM

pERK, AsPC-1 cells = experiment: AlphaScreen pERK assay in AsPC-1 cells; type: cell-based; details: for IC50: pERK
Method in brief: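 AsPC-1 cells grown in RPMI 1640 (GlutaMAX, HEPES) with 10% FBS and penicillin/streptomycin. Seeded at 15 000 cells/well and held overnight at 37 °C, 5% CO2, then switched to serum-free medium. Compound dose-response series added acoustically, then incubated 2 and 18 h. Cells washed with DPBS and lysed with protease inhibitors. pERK (615 nm) and total ERK (535 nm) read by AlphaScreen SureFire multiplex. pERK/total ERK ratio fitted to 4-parameter logistic.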

[1] = Cell homogenate stability assay; type: in vitro ADME; details: human, HeLa cell homogenate
Method in brief: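 HeLa cells suspended at 1 × 10^6 cells/mL, probe-sonicated on ice until homogeneous, then frozen at −20 °C until use. Peptides incubated with the homogenate (1 × 10^6 cells/mL equivalent). Loss of parent peptide over increasing time quantified by LC-MS/MS.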

HeLa cells = experiment: NanoClick cell permeability assay; type: in vitro ADME, Human
[2] = read-out: AlphaScreen (AsPC-1) 2 h IC50, AsPC-1, 2 h
[3] = read-out: AlphaScreen (AsPC-1) 18 h IC50, AsPC-1, 18 h

SMILES	IC50 (KRAS^G12D)	IC50 (pERK, AsPC-1 cells; [2])	IC50 (pERK, AsPC-1 cells; [3])	further results
CC(=O)N[C@@H](CCCNC(=N)N)C(=O)N[C@@H](CCCNC(=N)N)C(=O)N[C@H]1CSSC[C@@H](C(=O)N[C@@H](CCCNC(=N)N)C(=O)N[C@@H](CCCNC(=N)N)C(N)=O)NC(=O)[C@H](C(C)C)NC(=O)[C@@H]2CCCN2C(=O)[C@H](CC(=O)O)NC(=O)[C@H](Cc2ccc(O)cc2)NC(=O)[C@H](CO)NC(=O)[C@H](CC2CCCC2)NC(=O)[C@H](Cc2ccc(-c3ccccc3)cc2)NC(=O)[C@H](CC(C)C)NC(=O)[C@@H]2CCCN2C1=O [1-11, Ac-RR-cyclo(CPL-Bip-cPeA-SYDPVC)-RR-NH2] (Ac-RRCPL[Bip][Ala(cPent)]SYDPVCRR-NH2; disulfide 3-13)	> 11.1 µM			
CC[C@H](C)[C@@H]1NC(=O)[C@H](Cc2ccc(-c3ccccc3)cc2)NC(=O)[C@H](COC)NC(=O)[C@@H]2CCCN2C(=O)[C@@H](NC(=O)[C@H](CCCNC(=N)N)NC(=O)[C@H](CCCNC(=N)N)NC(C)=O)CSSC[C@@H](C(=O)N[C@@H](CCCNC(=N)N)C(=O)N[C@@H](CCCNC(=N)N)C(N)=O)NC(=O)[C@H](C(C)C)NC(=O)[C@@H]2CCCN2C(=O)[C@H](CC(=O)O)NC(=O)[C@H](Cc2ccc(O)cc2)NC(=O)[C@H](CO)NC1=O [3-02, Ac-RR-cyclo(CP-SerOMe-Bip-ISYDPVC)-RR-NH2] (Ac-RRCPS(Me)[Bip]ISYDPVCRR-NH2; disulfide 3-13)	1.13 µM			
C=CCO[C@H]1CCN2C(=O)[C@@H](NC(=O)[C@H](CCCNC(=N)N)NC(=O)[C@H](CCCNC(=N)N)NC(C)=O)CSSC[C@@H](C(=O)N[C@@H](CCCNC(=N)N)C(=O)N[C@@H](CCCNC(=N)N)C(N)=O)NC(=O)[C@H](C(C)C)NC(=O)[C@@H]3CCCN3C(=O)[C@H](CC(=O)O)NC(=O)[C@H](Cc3ccc(O)cc3)NC(=O)[C@H](CO)NC(=O)[C@H]([C@@H](C)CC)NC(=O)[C@H](Cc3ccc(-c4ccccc4)cc3)NC(=O)[C@H](CC(C)C)NC(=O)[C@H]12 [3-05, Ac-RR-cyclo(C-Prot3OAl-L-Bip-ISYDPVC)-RR-NH2] (Ac-RRC[Pro(trans-3-OAllyl)]L[Bip]ISYDPVCRR-NH2; disulfide 3-13)	0.001 µM			fold improvement in SOS potency over reference peptide 1-09 (KRAS^G12D): 7 fold
C=CCO[C@H]1CCN2C(=O)[C@H](NC(=O)[C@H](CCCNC(=N)N)NC(=O)[C@H](CCCNC(=N)N)NC(C)=O)CSCSC[C@@H](C(=O)N[C@@H](CCCNC(=N)N)C(=O)N[C@@H](CCCNC(=N)N)C(N)=O)NC(=O)[C@H](C(C)C)NC(=O)[C@@H]3CCCN3C(=O)[C@H](CC(=O)O)NC(=O)[C@H](Cc3ccc(O)cc3)NC(=O)[C@H](CO)NC(=O)[C@H]([C@@H](C)CC)NC(=O)[C@H](Cc3ccc(-c4ccccc4)cc3)NC(=O)[C@H](CC(C)C)NC(=O)[C@H]12 [5-02, Ac-RR-cyclo(c(methylene)-Prot3OAl-L-Bip-ISYDPVC)-RR-NH2] (Ac-RR[dC][Pro(trans-3-OAllyl)]L[Bip]ISYDPVCRR-NH2; linker 3-13 via CH2)	< 0.001 µM	28 µM	> 50 µM	
CCCCC[C@@H]1NC(=O)[C@@H]2CCCN2C(=O)[C@H](CC(=O)O)NC(=O)[C@H](Cc2ccc(O)cc2)NC(=O)[C@H](CO)NC(=O)[C@H]([C@@H](C)CC)NC(=O)[C@H](Cc2ccc(-c3ccccc3)cc2)NC(=O)[C@H](CC(C)C)NC(=O)[C@@H]2[C@@H](c3ccccc3)CCN2C(=O)[C@H](NC(=O)[C@H](CCCNC(=N)N)NC(=O)[C@H](CCCNC(=N)N)NC(C)=O)CSCSC[C@@H](C(=O)N[C@@H](CCCNC(=N)N)C(=O)N[C@@H](CCCNC(=N)N)C(N)=O)NC1=O [5-03, Ac-RR-cyclo(c(methylene)-Prot3Ph-L-Bip-ISYDP-Ahp-C)-RR-NH2] (Ac-RR[dC][Pro(3R-Ph)]L[Bip]ISYDP[Ahp(2)]CRR-NH2; linker 3-13 via CH2)	< 0.001 µM	6.8 µM	29 µM	half-life at 1 µM [1]: > 6.2 h
C=CCO[C@H]1CCN2C(=O)[C@H](NC(=O)[C@H](CCCNC(=N)N)NC(=O)[C@H](CCCNC(=N)N)NC(C)=O)CSCSC[C@@H](C(=O)N[C@@H](CCCNC(=N)N)C(=O)N[C@@H](CCCNC(=N)N)C(N)=O)NC(=O)[C@H](CCCCC)NC(=O)[C@@H]3CCCN3C(=O)[C@H](CC(=O)O)NC(=O)[C@H](Cc3ccc(O)cc3)NC(=O)[C@H](CO)NC(=O)[C@H]([C@@H](C)CC)NC(=O)[C@H](Cc3ccc(-c4ccccc4)cc3)NC(=O)[C@H](CC(C)C)NC(=O)[C@H]12 [5-04, Ac-RR-cyclo(c(methylene)-Prot3OAl-L-Bip-ISYDP-Ahp-C)-RR-NH2] (Ac-RR[dC][Pro(trans-3-OAllyl)]L[Bip]ISYDP[Ahp(2)]CRR-NH2; linker 3-13 via CH2)	< 0.001 µM		> 50 µM	
CC[C@H](C)[C@@H]1NC(=O)[C@H](Cc2ccc(-c3ccccc3)cc2)NC(=O)[C@H](CC(C)C)NC(=O)[C@@H]2CCCN2C(=O)[C@@H](NC(=O)[C@H](CCCNC(=N)N)NC(=O)[C@H](CCCNC(=N)N)NC(C)=O)CSSC[C@@H](C(=O)N[C@@H](CCCNC(=N)N)C(=O)N[C@@H](CCCNC(=N)N)C(N)=O)NC(=O)[C@H](C(C)C)NC(=O)[C@@H]2CCCN2C(=O)[C@H](CC(=O)O)NC(=O)[C@H](Cc2ccc(O)cc2)NC(=O)[C@H](CO)NC1=O [peptide 1-09, Ac-RR-cyclo(CPL-Bip-ISYDPVC)-RR-NH2] (Ac-RRCPL[Bip]ISYDPVCRR-NH2; disulfide 3-13)				fold improvement in SOS potency over reference 2 (KRpep-2) (KRAS^G12D): 8 fold
CC[C@H](C)[C@@H]1NC(=O)[C@H](Cc2ccc(-c3ccccc3)cc2)NC(=O)[C@H](CC(C)C)NC(=O)[C@@H]2[C@@H](c3ccccc3)CCN2C(=O)[C@@H](NC(=O)[C@H](CCCNC(=N)N)NC(=O)[C@H](CCCNC(=N)N)NC(C)=O)CSSC[C@@H](C(=O)N[C@@H](CCCNC(=N)N)C(=O)N[C@@H](CCCNC(=N)N)C(N)=O)NC(=O)[C@H](C(C)C)NC(=O)[C@@H]2CCCN2C(=O)[C@H](CC(=O)O)NC(=O)[C@H](Cc2ccc(O)cc2)NC(=O)[C@H](CO)NC1=O [peptide 3-09, Ac-RR-cyclo(C-Prot3Ph-L-Bip-ISYDPVC)-RR-NH2] (Ac-RRC[Pro(3R-Ph)]L[Bip]ISYDPVCRR-NH2; disulfide 3-13)				fold improvement in SOS potency over reference peptide 1-09 (KRAS^G12D): 7 fold
CC[C@H](C)[C@@H]1NC(=O)[C@H](Cc2ccc(-c3ccccc3)cc2)NC(=O)[C@H](CC(C)C)NC(=O)[C@@H]2[C@@H](c3ccccc3)CCN2C(=O)[C@H](NC(=O)[C@H](CCCNC(=N)N)NC(=O)[C@H](CCCNC(=N)N)NC(C)=O)CSCSC[C@@H](C(=O)N[C@@H](CCCNC(=N)N)C(=O)N[C@@H](CCCNC(=N)N)C(N)=O)NC(=O)[C@H](C(C)C)NC(=O)[C@@H]2CCCN2C(=O)[C@H](CC(=O)O)NC(=O)[C@H](Cc2ccc(O)cc2)NC(=O)[C@H](CO)NC1=O [peptide 5-01, Ac-RR-cyclo(c(methylene)-Prot3Ph-L-Bip-ISYDPVC)-RR-NH2] (Ac-RR[dC][Pro(3R-Ph)]L[Bip]ISYDPVCRR-NH2; linker 3-13 via CH2)	< 0.001 µM	3.3 µM	33 µM	half-life at 1 µM [1]: > 6.2 h
CC[C@H](C)[C@@H]1NC(=O)[C@H](Cc2ccc(-c3ccccc3)cc2)NC(=O)[C@H](CC(C)C)NC(=O)[C@@H]2[C@@H](c3ccccc3)CCN2C(=O)[C@H](NC(=O)[C@H](CCCNC(=N)N)NC(=O)[C@H](CCCNC(=N)N)NC(=O)[C@H](CCCCN=[N+]=[N-])NC(C)=O)CSCSC[C@@H](C(=O)N[C@@H](CCCNC(=N)N)C(=O)N[C@@H](CCCNC(=N)N)C(N)=O)NC(=O)[C@H](C(C)C)NC(=O)[C@@H]2CCCN2C(=O)[C@H](CC(=O)O)NC(=O)[C@H](Cc2ccc(O)cc2)NC(=O)[C@H](CO)NC1=O [peptide 6, Ac-Lys(N3)-RR-cyclo(c(methylene)-Prot3Ph-L-Bip-ISYDPVC)-RR-NH2]	< 0.001 µM	2.7 µM	19 µM	SOS GNE potency / binding, in words (KRAS^G12D): subnanomolar; half-life at 1 µM [1]: > 6.2 h; fold improved cellular activity at 2 h versus 18 h (pERK, AsPC-1 cells; AsPC-1 pERK): 6 fold; NanoClick permeability at 4 h, in words (HeLa cells): limited permeability; NanoClick permeability at 18 h, in words (HeLa cells): much-increased permeability; EC50 (HeLa cells; read-out: NanoClick (HeLa) 4 h EC50, 4 h): 7.32 µM; EC50 (HeLa cells; read-out: NanoClick (HeLa) 18 h EC50, 18 h): 0.199 µM
CC[C@@H](C)[C@H]1NC(=O)[C@H](Cc2ccc(-c3ccccc3)cc2)NC(=O)[C@H](CC(C)C)NC(=O)[C@@H]2[C@@H](c3ccccc3)CCN2C(=O)[C@H](NC(=O)[C@@H](CCCNC(=N)N)NC(=O)[C@@H](CCCNC(=N)N)NC(C)=O)CSCSC[C@@H](C(=O)N[C@H](CCCNC(=N)N)C(=O)N[C@H](CCCNC(=N)N)C(N)=O)NC(=O)[C@H](C(C)C)NC(=O)[C@@H]2CCCN2C(=O)[C@H](CC(=O)O)NC(=O)[C@H](Cc2ccc(O)cc2)NC(=O)[C@@](C)(CO)NC1=O [peptide 8, Ac-rr-cyclo(c(methylene)-Prot3Ph-L-Bip-i-aMeS-YDPVC)-rr-NH2] (Ac-[dR][dR][dC][Pro(3R-Ph)]L[Bip][dI][d(αMeS)]YDPVC[dR][dR]-NH2; linker 3-13 via CH2)				SOS GNE potency / binding, in words (KRAS^G12D): no response; cellular (pERK) activity, in words (pERK, AsPC-1 cells; AsPC-1): no cellular activity
CC[C@H](C)[C@@H]1NC(=O)[C@H](Cc2ccc(O)cc2)NC(=O)[C@H](CC(C)C)NC(=O)[C@@H]2CCCN2C(=O)[C@H](NC(=O)[C@@H](CCCNC(=N)N)NC(=O)[C@@H](CCCNC(=N)N)NC(=O)[C@H](CCCCN=[N+]=[N-])NC(C)=O)CSCSC[C@@H](C(=O)N[C@H](CCCNC(=N)N)C(=O)N[C@H](CCCNC(=N)N)C(N)=O)NC(=O)[C@H](C(C)C)NC(=O)[C@@H]2CCCN2C(=O)[C@H](CC(=O)O)NC(=O)[C@H](Cc2ccc(O)cc2)NC(=O)[C@H](CO)NC1=O [peptide 10]				NanoClick permeability at 4 h, in words (HeLa cells): no permeability; NanoClick permeability at 18 h, in words (HeLa cells): very limited permeability
